From ChEMBL document CHEMBL4689842, “EUbOPEN Chemogenomics Library wave 1” (2021)

System: HEK-293T
Experiment: Multiplex assay against HEK293T;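 for Population Tubulin-Different-Phenotype (%): share of the cells with healthy nuclei that show this phenotype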
Assay type: toxicity, cell-based
Settings: human
How it was run: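 Live cells were stained at seeding with Hoechst33342, BioTracker Green Microtubule Cytoskeleton Dye, MitoTracker Red and Annexin V Alexa Fluor 680. Following compound addition, they were imaged on a CQ1 microscope at 37°C and 5% CO2 and gated by CellPathfinder machine learning into Hoechst high-intensity objects or normal cells, with normal cells split into healthy, pyknosed or fragmented nuclei and pyknosed cells into mitotic or apoptotic. Tubulin, mitochondrial-mass and membrane-permeability phenotypes are per cents of healthy-nucleus cells.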

[1] = 12 h, 1 µM, compound concentration 1 uM, replicate 1
[2] = 12 h, 1 µM, compound concentration 1 uM, replicate 2
[3] = 12 h, 10 µM, compound concentration 10 uM, replicate 1
[4] = 12 h, 10 µM, compound concentration 10 uM, replicate 2
[5] = 24 h, 1 µM, compound concentration 1 uM, replicate 1
[6] = 24 h, 1 µM, compound concentration 1 uM, replicate 2
[7] = 24 h, 10 µM, compound concentration 10 uM, replicate 1
[8] = 24 h, 10 µM, compound concentration 10 uM, replicate 2

Cc1nc(N2CC[C@H](O)C2)ncc1-c1cc(C(F)(F)F)cc2[nH]ncc12
Population Apoptotic (%) [1]: 20%
Population Fragmented Nuclei (%) [1]: 9%
Population Healthy Nuclei (%) [1]: 70%
Population Hoechst High Intensity Objects (%) [1]: 7%
Population Membrane Permeable-Phenotype (%) [1]: 3%
Population Mitochondria Different-Phenotype (%) [1]: 7%
Population Mitotic Cells (%) [1]: 79%
Population Normal (%) [1]: 92%
Population Pyknosed Nuclei (%) [1]: 20%
Population Tubulin-Different-Phenotype (%) [1]: 5%
Total Cell Count [1]: 628
Population Apoptotic (%) [2]: 8%
Population Fragmented Nuclei (%) [2]: 7%
Population Healthy Nuclei (%) [2]: 87%
Population Hoechst High Intensity Objects (%) [2]: 2%
Population Membrane Permeable-Phenotype (%) [2]: 1%
Population Mitochondria Different-Phenotype (%) [2]: 10%
Population Mitotic Cells (%) [2]: 91%
Population Normal (%) [2]: 97%
Population Pyknosed Nuclei (%) [2]: 4%
Population Tubulin-Different-Phenotype (%) [2]: 9%
Total Cell Count [2]: 1293
Population Apoptotic (%) [3]: 24%
Population Fragmented Nuclei (%) [3]: 11%
Population Healthy Nuclei (%) [3]: 70%
Population Hoechst High Intensity Objects (%) [3]: 9%
Population Membrane Permeable-Phenotype (%) [3]: 4%
Population Mitochondria Different-Phenotype (%) [3]: 4%
Population Mitotic Cells (%) [3]: 75%
Population Normal (%) [3]: 90%
Population Pyknosed Nuclei (%) [3]: 18%
Population Tubulin-Different-Phenotype (%) [3]: 3%
Total Cell Count [3]: 699
Population Apoptotic (%) [4]: 5%
Population Fragmented Nuclei (%) [4]: 7%
Population Healthy Nuclei (%) [4]: 88%
Population Hoechst High Intensity Objects (%) [4]: 1%
Population Membrane Permeable-Phenotype (%) [4]: 1%
Population Mitochondria Different-Phenotype (%) [4]: 8%
Population Mitotic Cells (%) [4]: 94%
Population Normal (%) [4]: 98%
Population Pyknosed Nuclei (%) [4]: 4%
Population Tubulin-Different-Phenotype (%) [4]: 4%
Total Cell Count [4]: 1684
Population Apoptotic (%) [5]: 22%
Population Fragmented Nuclei (%) [5]: 7%
Population Healthy Nuclei (%) [5]: 79%
Population Hoechst High Intensity Objects (%) [5]: 5%
Population Membrane Permeable-Phenotype (%) [5]: 5%
Population Mitochondria Different-Phenotype (%) [5]: 4%
Population Mitotic Cells (%) [5]: 77%
Population Normal (%) [5]: 94%
Population Pyknosed Nuclei (%) [5]: 12%
Population Tubulin-Different-Phenotype (%) [5]: 11%
Total Cell Count [5]: 702
Population Apoptotic (%) [6]: 3%
Population Fragmented Nuclei (%) [6]: 17%
Population Hoechst High Intensity Objects (%) [6]: 2%
Population Membrane Permeable-Phenotype (%) [6]: 4%
Population Mitochondria Different-Phenotype (%) [6]: 3%
Population Mitotic Cells (%) [6]: 96%
Population Normal (%) [6]: 97%
Population Pyknosed Nuclei (%) [6]: 2%
Population Tubulin-Different-Phenotype (%) [6]: 14%
Total Cell Count [6]: 1975
Population Apoptotic (%) [7]: 28%
Population Fragmented Nuclei (%) [7]: 10%
Population Healthy Nuclei (%) [7]: 80%
Population Hoechst High Intensity Objects (%) [7]: 5%
Population Membrane Permeable-Phenotype (%) [7]: 12%
Population Mitochondria Different-Phenotype (%) [7]: 1%
Population Mitotic Cells (%) [7]: 71%
Population Normal (%) [7]: 94%
Population Pyknosed Nuclei (%) [7]: 9%
Population Tubulin-Different-Phenotype (%) [7]: 6%
Total Cell Count [7]: 840
Population Apoptotic (%) [8]: 6%
Population Fragmented Nuclei (%) [8]: 21%
Population Healthy Nuclei (%) [8]: 75%
Population Hoechst High Intensity Objects (%) [8]: 2%
Population Membrane Permeable-Phenotype (%) [8]: 5%
Population Mitotic Cells (%) [8]: 93%
Population Normal (%) [8]: 97%
Population Pyknosed Nuclei (%) [8]: 2%
Population Tubulin-Different-Phenotype (%) [8]: 5%
Total Cell Count [8]: 2845
